Reference: PubChem BioAssay
Activity calls are given as the source filed them.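 The calls were made as follows, unless noted: active = inhibition of the reporter signal at or above 50%; inactive = inhibition below 50%.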 Where a SMILES comes first, the peptide text is derived from it. The star is where a group is joined. Boc = CC(C)(C)OC(=O)*

Experiments:
[1] = inhibitors of TNFa-induced NFkB p65 translocation, primary screen, imaging, HUVEC, MLSMR starter and 10KST1 sets (AID 438;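 active = inhibition above 20% together with a positive visual image hit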;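 also: compound added about 3h40 before a 20 min TNFalpha stimulation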;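 as to inhibition: signal is the nuclear over cytoplasmic p65 intensity ratio per well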); details: HUVEC TNFa-induced p65 nuclear translocation; cell count: measured here: nuclei count (cytotoxicity indicator), at 2.08 µM; inhibition: at 2 µM, stronger effect = higher value, 0% TNFa-plus-vehicle, 100% no-TNFa wells
[2] = reduction of polyQ htt aggregates in cells – imaging, exon1htt(103Q)mCFP cells, high-content imaging, primary screen (AID 483;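 active = visual image review flags a hit and inhibition of aggregation exceeds 20%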;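 also: compound exposure lasted 3 days before fixation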;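 as to nuclei count: percent of the per-plate median nuclei count of sample wells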); details: exon1htt(103Q)mCFP cell line, aggregate imaging, at 2 µM; inhibition of aggregation: stronger effect = higher value; nuclei count: measured here: cell count, toxicity
[3] = endothelial E-selectin expression blockers – imaging, HUVEC, immunofluorescence, MLSMR starter and 10KST1 sets, primary screen (AID 487;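 active = visually confirmed hit in the image check and inhibition above 20%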;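 as to inhibition: signal is fraction of cell area covered by stained E-selectin grains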;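 as to nuclei count: 100% = median nuclei count of all wells on the same plate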); details: HUVEC TNFalpha-induced E-selectin immunofluorescence imaging, at 2 µM; inhibition: stronger effect = higher value; nuclei count: measured here: cell number, toxicity
[4] = target: Voltage-gated potassium channel subunit beta-2 (Rattus norvegicus) (UniProt P62483); experiment: inhibitors of rat Kvbeta2 reductase activity – biochemical, NADPH fluorescence, primary screen (AID 622;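 active = fluorescence slope higher than the sample average by over 3 SD, cut at about -0.22 in these data, passing the limit was not always enough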;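 also: slope of raw intensity against log time taken from 70 to 1610 s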); details: recombinant KvBeta, 4-cyanobenzaldehyde reduction, at 10 µM, stronger effect = higher value
[5] = target: Voltage-gated potassium channel subunit beta-2 (Rattus norvegicus) (UniProt P62483); experiment: enhancers of rat Kvbeta2 NADPH turnover – biochemical, NADPH fluorescence, primary screen (AID 623;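 active = NADPH fluorescence slope more negative than the mean of all samples by about 3 SD, 99.7% confidence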;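 also: fluorescence intensity change per second fitted from 20 to 320 s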); details: Recombinant KvBeta, NADPH fluorescence decrease slope, 10 min; at 10 µM; stronger effect = lower value
[6] = target: Muscarinic acetylcholine receptor M4 (Homo sapiens) (UniProt P08173); experiment: M4-linked GIRK flux change, two-sided – cell-based, HEK293 M4/GIRK, thallium flux, BTC-AM, M4 allosteric agonist project, primary screen (AID 625;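 active = fluorescence slope after compound addition differing from the mean of all tested samples at 99.7% confidence, mostly higher but some lower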;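 also: thallium influx through GIRK channels coupled to M4 in HEK293 cells with BTC-AM dye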); details: at 10 µM, actives lie on both sides
Method in brief: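 System: HEK293 cells with M4 receptor and GIRK channels | Incubation: Cells overnight at 37 °C, BTC-AM loading 1 h, reads 2 min total | Technique: Kinetic BTC-AM fluorescence sampled at 1 Hz, 10 s pre-addition baseline | Measure: Post-addition slope, 15–24 s, of baseline-normalized fluorescence | Control set: Carbachol positive, DMSO negative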

[7] = blockers of RIG-like receptor reporter activation – cell-based, Sendai virus stimulus, luciferase, 10K MLSCN set, TLR/RLR signaling modifier project, primary screen (AID 602276;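 active = inhibition at or above 50% at 10 µM; inactive = inhibition below 50%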;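 also: firefly luciferase from ISG56 promoter only with Renilla not read in this screen; 0% = Sendai virus plus DMSO and 100% = medium plus DMSO without virus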); details: HEK293 RL24 IRF3 luciferase reporter, at 10 µM, stronger effect = higher value
[8] = TLR3 IRF3 reporter activation blockers – cell-based, poly I:C stimulus, luciferase, 10K MLSCN set, primary screen (AID 602277); details: HEK293-TLR3 RL24 IRF3 luciferase reporter, at 10 µM, stronger effect = higher value

Voltage-gated potassium channel subunit beta-2 (Rattus norvegicus), sequence (P62483 whole entry, looked up): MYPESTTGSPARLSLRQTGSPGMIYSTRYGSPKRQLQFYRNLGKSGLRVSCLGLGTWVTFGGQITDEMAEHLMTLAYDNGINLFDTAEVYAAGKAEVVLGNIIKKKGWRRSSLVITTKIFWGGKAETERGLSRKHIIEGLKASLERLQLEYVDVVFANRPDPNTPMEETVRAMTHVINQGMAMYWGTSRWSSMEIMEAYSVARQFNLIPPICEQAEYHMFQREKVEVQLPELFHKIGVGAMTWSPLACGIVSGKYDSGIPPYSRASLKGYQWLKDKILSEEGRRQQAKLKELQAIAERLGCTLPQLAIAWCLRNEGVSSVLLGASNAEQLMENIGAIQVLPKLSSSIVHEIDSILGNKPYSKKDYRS
Muscarinic acetylcholine receptor M4 (Homo sapiens), sequence (P08173 whole entry, looked up): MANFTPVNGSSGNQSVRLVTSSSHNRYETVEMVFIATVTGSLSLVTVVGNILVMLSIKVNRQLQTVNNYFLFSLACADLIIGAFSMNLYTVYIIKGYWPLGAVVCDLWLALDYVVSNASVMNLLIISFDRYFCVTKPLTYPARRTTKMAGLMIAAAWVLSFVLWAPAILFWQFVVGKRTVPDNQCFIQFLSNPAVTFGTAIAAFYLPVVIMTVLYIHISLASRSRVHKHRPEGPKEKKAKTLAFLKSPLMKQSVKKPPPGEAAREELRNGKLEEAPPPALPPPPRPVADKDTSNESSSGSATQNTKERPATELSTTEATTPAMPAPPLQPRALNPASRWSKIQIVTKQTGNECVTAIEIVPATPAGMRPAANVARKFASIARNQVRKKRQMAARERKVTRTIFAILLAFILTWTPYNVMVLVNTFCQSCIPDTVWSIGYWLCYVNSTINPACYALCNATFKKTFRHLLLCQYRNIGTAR

| Structure (SMILES) | cell count [1] | inhibition [1] | inhibition of aggregation [2] | nuclei count [2] [%] | inhibition [3] | nuclei count [3] [%] | fluorescence slope [4] | NADPH fluorescence slope [5] | fluorescence slope [6] | inhibition [7] | inhibition [8] |
| --- | --- | --- | --- | --- | --- | --- | --- | --- | --- | --- | --- |
| CC(C)=CC(=O)Nc1ccc(Br)cc1 | 670 | -11.9% (inactive) | -6.6% (inactive) | 73.9 | 5.2% (inactive) | 91.1 | -0.582 (inactive) | -1.3e-05 (inactive) | 0.00668 (inactive) | -88% (inactive) | -158% (inactive) |
| Cc1ccccc1NC(=O)C1CCN(c2cnccn2)CC1 | 304 | 2.2% (inactive) | -10.2% (inactive) | 86.3 | -42.9% (inactive) | 111 | -0.543 (inactive) | -1.5e-06 (inactive) | 0.00512 (inactive) | 5.1% (inactive) | 15.6% (inactive) |
| O=c1c2c(nc3nc(COc4ccccc4)[nH]n13)CCC2 | 305 | 5.6% (inactive) | 19.9% (inactive) | 100 | -89.8% (inactive) | 102 | -0.539 (inactive) | -9.7e-06 (inactive) | 0.00436 (inactive) | 15.2% (inactive) | 18% (inactive) |
| CCCn1c(N2CCN(CC(=O)NCc3cccs3)CC2)nc2ccccc21 | 451 | -6.7% (inactive) | 5.2% (inactive) | 110 | -81.5% (inactive) | 228 | -0.437 (inactive) | -3.1e-05 (inactive) | 0.00415 (inactive) | 21.5% (inactive) | 28.5% (inactive) |
| Fc1c(F)c(F)c(CSc2nc3ccccc3[nH]2)c(F)c1F | 423 | 0% (inactive) | 28.9% (inactive) | 82.8 | -40.6% (inactive) | 86.2 | -0.562 (inactive) | -3.7e-05 (inactive) | 0.0075 (inactive) | -6.35% (inactive) | -46.6% (inactive) |
| CCOc1ccc(C(=O)N2CCC(C(=O)c3ccc4c(c3)OCCO4)CC2)cc1 | 511 | -4.3% (inactive) | 6% (inactive) | 91.2 | -99.7% (inactive) | 116 | -0.511 (inactive) | -0.000103 (inactive) | 0.00391 (inactive) | 10.8% (inactive) | 2.96% (inactive) |
| COc1cccc(-c2cc(C(=O)N3CCCc4ccccc43)no2)c1 | 406 | -23% (inactive) | -4.7% (inactive) | 102 | -13.2% (inactive) | 94.5 | -0.217 (inactive) | -1.8e-05 (inactive) | 0.00726 (inactive) | 0.639% (inactive) | -88.4% (inactive) |
| CCOCCCNCC(=O)N1CCN(S(=O)(=O)c2ccc(C)cc2)CC1 | 642 | 19.3% (inactive) | -0.2% (inactive) | 94.5 | -61.6% (inactive) | 131 | -0.614 (inactive) | 1.2e-05 (inactive) | 0.00526 (inactive) | 7.31% (inactive) | 27.6% (inactive) |
| COc1ccc(OC(C)C(=O)N2CCN(c3ccccn3)CC2)cc1 (stereo not drawn) | 395 | 7.5% (inactive) | 3% (inactive) | 103 | -90.1% (inactive) | 115 | -0.447 (inactive) | -3.5e-05 (inactive) | 0.0048 (inactive) | 21.5% (inactive) | 18% (inactive) |
| CCOC(=O)C1CCN(Cc2ccc(C(=O)OC)cc2)CC1 | 462 | -4.3% (inactive) | -0.6% (inactive) | 97 | 4.3% (inactive) | 85.6 | -0.595 (inactive) | -4.2e-05 (inactive) | 0.0043 (inactive) | 0.779% (inactive) | 12.5% (inactive) |
| O=S(=O)(c1ccccc1)N1CCSC1c1ccco1 (stereo not drawn) | 444 | 1.2% (inactive) | 7% (inactive) | 100 | 33.5% (inactive) | 102 | -0.555 (inactive) | -4e-05 (inactive) | 0.00572 (inactive) | -30.7% (inactive) | -9.12% (inactive) |
| CC(C)CC(NC(=O)OC(C)(C)C)C(=O)NC(C(=O)NC(C)C(N)=O)C(C)C (stereo not drawn) (Boc-Leu-Val-Ala-NH2; configuration not given here) | 342 | 4.6% (inactive) | 4.4% (inactive) | 116 | -20.6% (inactive) | 117 | -0.573 (inactive) | -1.3e-05 (inactive) | 0.00562 (inactive) | -9.68% (inactive) | 17.1% (inactive) |
| Brc1ccc2[nH]ncc2c1 | 364 | 4.4% (inactive) | 8.2% (inactive) | 91.4 | 13.4% (inactive) | 77 | -0.477 (inactive) | -3.1e-06 (inactive) | 0.00572 (inactive) | 15.5% (inactive) | 22.5% (inactive) |
| COc1cccc2cc(C(=O)N3CCN(C45CC6CC(CC(C6)C4)C5)CC3)c(=O)oc12 | 213 | 9.1% (inactive) | 17.3% (inactive) | 71.5 | 43.8% (inactive) | 85.2 | -0.443 (inactive) | 2.5e-05 (inactive) | 0.00456 (inactive) | 5.81% (inactive) | 21.6% (inactive) |
| CN(c1cccc(NC(=O)COc2ccccc2)c1)S(C)(=O)=O | 226 | 7.2% (inactive) | 21.6% (inactive) | 91.6 | -143% (inactive) | 111 | -0.49 (inactive) | 6.4e-05 (inactive) | 0.00411 (inactive) | -58.9% (inactive) | -120% (inactive) |
| CC(C)CC(=O)CN1C(=O)C2(OCCO2)c2ccccc21 | 490 | -2.4% (inactive) | 22.6% (inactive) | 100 | 6.8% (inactive) | 94.9 | -0.231 (inactive) | -1.2e-05 (inactive) | 0.00852 (inactive) | 17.6% (inactive) | -9.91% (inactive) |
| CC(O)CN(Cc1cccc(Cl)c1)CC(C)O (stereo not drawn) | 473 | 0.5% (inactive) | 1.4% (inactive) | 100 | 10.2% (inactive) | 95.1 | -0.431 (inactive) | 1.1e-05 (inactive) | 0.00551 (inactive) | 18.8% (inactive) | 19.5% (inactive) |
| COc1ccc(OCC(=O)N2CCN(C(=O)c3cccs3)CC2)cc1 | 365 | -7% (inactive) | -31.2% (inactive) | 89 | -51.4% (inactive) | 124 | -0.57 (inactive) | -5.4e-05 (inactive) | 0.00633 (inactive) | 21.2% (inactive) | 17.7% (inactive) |
| CSC(=O)CC(=O)NC(=O)c1ccccc1 | 373 | 0% (inactive) | -2.5% (inactive) | 90 | -76.9% (inactive) | 159 | -0.605 (inactive) | 1.1e-06 (inactive) | 0.00374 (inactive) | 7.05% (inactive) | 5.94% (inactive) |
| CCOc1cc(C2C(C(=O)OC(C)C)=C(C)N=C3SCCC(=O)N32)ccc1OC(C)=O (stereo not drawn) | 284 | 5.8% (inactive) | 8.8% (inactive) | 105 | 1.9% (inactive) | 105 | -0.42 (inactive) | -0.000412 (inactive) | 0.00512 (inactive) | 11.7% (inactive) | 24% (inactive) |
| Cc1cc(NC(=O)CN2CCC(O)(c3cccc(F)c3)CC2)no1 | 584 | -53.1% (inactive) | 0.2% (inactive) | 103 | -107% (inactive) | 117 | -0.283 (inactive) | -1.6e-05 (inactive) | 0.00664 (inactive) | -0.229% (inactive) | 20.2% (inactive) |
| O=c1cc(-c2ccco2)oc2ccc(Cl)cc12 | 286 | -0.8% (inactive) | 19.7% (inactive) | 70 | 32.1% (inactive) | 111 | -0.568 (inactive) | -2.4e-05 (inactive) | 0.00691 (inactive) | 6.8% (inactive) | -71.7% (inactive) |
| FC(F)(F)c1cc(-c2ccco2)nc(-n2nnc3ccccc32)n1 | 529 | -6.9% (inactive) | -8.6% (inactive) | 109 | -12% (inactive) | 101 | -0.562 (inactive) | 1.3e-05 (inactive) | 0.00724 (inactive) | 15.2% (inactive) | 22.4% (inactive) |
| C=CCNC(=O)CSc1ccc(Cl)cc1 | 339 | 7.4% (inactive) | -7.8% (inactive) | 96 | -99.8% (inactive) | 101 | -0.448 (inactive) | -0.000358 (inactive) | 0.00478 (inactive) | 5.55% (inactive) | -3.36% (inactive) |
| Cc1nnc(C)c2c(C)n(-c3ccc(Br)cc3)c(C)c12 | 305 | 2.5% (inactive) | -3.9% (inactive) | 104 | -47.7% (inactive) | 111 | -0.497 (inactive) | -4.6e-05 (inactive) | 0.00472 (inactive) | 18% (inactive) | 27.9% (inactive) |
| C=CCOC(=O)C(C#N)c1nc2ccccc2nc1N1CCN(Cc2ccccc2)CC1 (stereo not drawn) | 469 | -5.7% (inactive) | -12.3% (inactive) | 94.6 | -69.4% (inactive) | 181 | -0.402 (inactive) | 6.8e-05 (inactive) | 0.0023 (inactive) | 10.9% (inactive) | 18.7% (inactive) |
| Cc1cc(-c2ccccc2)c2nncn2n1 | 304 | 0.9% (inactive) | -3% (inactive) | 108 | 1.4% (inactive) | 107 | -0.492 (inactive) | -1.4e-05 (inactive) | 0.00457 (inactive) | 18.1% (inactive) | 15.3% (inactive) |
| Cc1ccc(-c2nnc(-c3ccc(Br)cc3)o2)o1 | 454 | 0.5% (inactive) | -10.6% (inactive) | 116 | -31.4% (inactive) | 102 | -0.389 (inactive) | -3e-05 (inactive) | 0.00923 (inactive) | -38.9% (inactive) | -108% (inactive) |
